Experiments:
[1] = test system: orthotopic pancreatic patient-derived xenograft (PDX) tumor; test: In vivo efficacy study in orthotopic pancreatic PDX mouse model; details: 0.25 mg/kg i.p. every other day, NSG mice
Method in brief: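 A surgically resected human pancreatic ductal adenocarcinoma was expanded as 3 × 3 mm flank implants in female NSG mice and passaged at 2.0 cm. Second-generation tumour was then implanted orthotopically. On postoperative day 45 (palpable, 3–4 mm), mice were randomised to test compound 0.25 mg/kg i.p. or DMSO control every other day until endpoint. Diameter was measured by calipers and ultrasound every 3–5 days and volume calculated from it. Analysis used repeated-measures two-way ANOVA with Sidak tests.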

EC46 cells = test: Cell viability assay; type: cell-based, human; details: EC46 primary pancreatic cancer cells, MTT, 48 h
[2] = test system: VEGF-A secretion in PANC-1 and EC46 cells; test: VEGF-A AlphaLISA; type: cell-based, human; details: 12 h
[3] = Tissue distribution and pharmacokinetic study; type: in vivo; details: single 1 mg/kg, NSG mice
Method in brief: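 Female NSG mice (4–10 weeks) received a single 1 mg/kg dose, either i.v. in 10% EtOH/5% Tween-80/85% saline or i.p. in DMSO; 3 mice per time point. Plasma and tissues were collected at 10 min and 1, 3, 8, 24 and 48 h. Tissues were homogenised in PBS, proteins precipitated in acetonitrile/methanol with harmine internal standard, and samples quantified by positive-ESI MRM LC-MS/MS against matrix calibration curves. PK parameters came from noncompartmental analysis.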

CC[C@H](C)[C@@H]1C(=O)N2CCC[C@@H]2C(=O)O[C@H](C(C)(C)C)C[C@@H](C)C[C@@H](O)C(C)(C)C2=N[C@H](CCC(=O)N[C@@H](Cc3ccc(OC)cc3)C(=O)N(C)[C@@H](C)C(=O)N1C)CS2 [Apra S10, apratoxin S10]
tumor growth (tumor volume) [1]: significantly retarded tumor growth
GI50 (EC46 cells): 0.32 nM
effect on VEGF-A secretion [2]: inhibited the secretion of VEGF-A at low nanomolar to subnanomolar concentrations
AUC (area under the concentration-time curve to infinity) ([3]; Brain, IP): 3067 ng·h/mL
AUCt (area under the concentration-time curve) ([3]; Brain, IP): 727 ng·h/mL
CL/F (clearance) ([3]; Brain, IP): 5.43 mL/min/kg
Cmax (peak concentration) ([3]; Brain, IP): 18 ng/mL
Ke (elimination rate constant) ([3]; Brain, IP): 0.006 h⁻¹
MRT (mean residence time) ([3]; Brain, IP): 170.68 h
Tmax (time to peak concentration) ([3]; Brain, IP): 0.17 h
Vz/F (volume of distribution) ([3]; Brain, IP): 55.015 L/kg
t1/2 (half-life) ([3]; Brain, IP): 116.95 h
AUC (area under the concentration-time curve to infinity) ([3]; Brain, IV): 2442 ng·h/mL
AUCt (area under the concentration-time curve) ([3]; Brain, IV): 874 ng·h/mL
CL/F (clearance) ([3]; Brain, IV): 6.82 mL/min/kg
Cmax (peak concentration) ([3]; Brain, IV): 63 ng/mL
Ke (elimination rate constant) ([3]; Brain, IV): 0.009 h⁻¹
MRT (mean residence time) ([3]; Brain, IV): 110.88 h
Tmax (time to peak concentration) ([3]; Brain, IV): 0.17 h
Vz/F (volume of distribution) ([3]; Brain, IV): 46.571 L/kg
t1/2 (half-life) ([3]; Brain, IV): 78.84 h
AUC (area under the concentration-time curve to infinity) ([3]; Kidney, IP): 5559 ng·h/mL
AUCt (area under the concentration-time curve) ([3]; Kidney, IP): 4508 ng·h/mL
CL/F (clearance) ([3]; Kidney, IP): 3 mL/min/kg
Cmax (peak concentration) ([3]; Kidney, IP): 403 ng/mL
Ke (elimination rate constant) ([3]; Kidney, IP): 0.036 h⁻¹
MRT (mean residence time) ([3]; Kidney, IP): 25.57 h
Tmax (time to peak concentration) ([3]; Kidney, IP): 1.00 h
Vz/F (volume of distribution) ([3]; Kidney, IP): 5.02 L/kg
t1/2 (half-life) ([3]; Kidney, IP): 19.34 h
AUC (area under the concentration-time curve to infinity) ([3]; Kidney, IV): 3345 ng·h/mL
AUCt (area under the concentration-time curve) ([3]; Kidney, IV): 3285 ng·h/mL
CL/F (clearance) ([3]; Kidney, IV): 4.98 mL/min/kg
Cmax (peak concentration) ([3]; Kidney, IV): 753 ng/mL
Ke (elimination rate constant) ([3]; Kidney, IV): 0.077 h⁻¹
MRT (mean residence time) ([3]; Kidney, IV): 9.34 h
Tmax (time to peak concentration) ([3]; Kidney, IV): 0.17 h
Vz/F (volume of distribution) ([3]; Kidney, IV): 3.892 L/kg
t1/2 (half-life) ([3]; Kidney, IV): 9.03 h
AUC (area under the concentration-time curve to infinity) ([3]; Liver, IP): 7951 ng·h/mL
AUCt (area under the concentration-time curve) ([3]; Liver, IP): 7485 ng·h/mL
CL/F (clearance) ([3]; Liver, IP): 2.1 mL/min/kg
Cmax (peak concentration) ([3]; Liver, IP): 945 ng/mL
Ke (elimination rate constant) ([3]; Liver, IP): 0.067 h⁻¹
MRT (mean residence time) ([3]; Liver, IP): 12.77 h
Tmax (time to peak concentration) ([3]; Liver, IP): 0.17 h
Vz/F (volume of distribution) ([3]; Liver, IP): 1.865 L/kg
t1/2 (half-life) ([3]; Liver, IP): 10.28 h
AUC (area under the concentration-time curve to infinity) ([3]; Liver, IV): 6560 ng·h/mL
AUCt (area under the concentration-time curve) ([3]; Liver, IV): 6095 ng·h/mL
CL/F (clearance) ([3]; Liver, IV): 2.53 mL/min/kg
Cmax (peak concentration) ([3]; Liver, IV): 1127 ng/mL
Ke (elimination rate constant) ([3]; Liver, IV): 0.056 h⁻¹
MRT (mean residence time) ([3]; Liver, IV): 14.08 h
Tmax (time to peak concentration) ([3]; Liver, IV): 0.17 h
Vz/F (volume of distribution) ([3]; Liver, IV): 2.741 L/kg
t1/2 (half-life) ([3]; Liver, IV): 12.46 h
AUC (area under the concentration-time curve to infinity) ([3]; Lung, IP): 3310 ng·h/mL
AUCt (area under the concentration-time curve) ([3]; Lung, IP): 2321 ng·h/mL
CL/F (clearance) ([3]; Lung, IP): 5.03 mL/min/kg
Cmax (peak concentration) ([3]; Lung, IP): 210 ng/mL
Ke (elimination rate constant) ([3]; Lung, IP): 0.023 h⁻¹
MRT (mean residence time) ([3]; Lung, IP): 38.38 h
Tmax (time to peak concentration) ([3]; Lung, IP): 0.17 h
Vz/F (volume of distribution) ([3]; Lung, IP): 13.044 L/kg
t1/2 (half-life) ([3]; Lung, IP): 29.93 h
AUC (area under the concentration-time curve to infinity) ([3]; Lung, IV): 2768 ng·h/mL
AUCt (area under the concentration-time curve) ([3]; Lung, IV): 2273 ng·h/mL
CL/F (clearance) ([3]; Lung, IV): 6.02 mL/min/kg
Cmax (peak concentration) ([3]; Lung, IV): 329 ng/mL
Ke (elimination rate constant) ([3]; Lung, IV): 0.041 h⁻¹
MRT (mean residence time) ([3]; Lung, IV): 24.55 h
Tmax (time to peak concentration) ([3]; Lung, IV): 0.17 h
Vz/F (volume of distribution) ([3]; Lung, IV): 8.837 L/kg
t1/2 (half-life) ([3]; Lung, IV): 16.95 h
AUC (area under the concentration-time curve to infinity) ([3]; Pancreas, IP): 60205 ng·h/mL
AUCt (area under the concentration-time curve) ([3]; Pancreas, IP): 54532 ng·h/mL
CL/F (clearance) ([3]; Pancreas, IP): 0.283 mL/min/kg
Cmax (peak concentration) ([3]; Pancreas, IP): 2883 ng/mL
Ke (elimination rate constant) ([3]; Pancreas, IP): 0.051 h⁻¹
MRT (mean residence time) ([3]; Pancreas, IP): 17.46 h
Tmax (time to peak concentration) ([3]; Pancreas, IP): 3.00 h
Vz/F (volume of distribution) ([3]; Pancreas, IP): 0.323 L/kg
t1/2 (half-life) ([3]; Pancreas, IP): 13.49 h
AUC (area under the concentration-time curve to infinity) ([3]; Pancreas, IV): 49289 ng·h/mL
AUCt (area under the concentration-time curve) ([3]; Pancreas, IV): 45982 ng·h/mL
CL/F (clearance) ([3]; Pancreas, IV): 0.333 mL/min/kg
Cmax (peak concentration) ([3]; Pancreas, IV): 2348 ng/mL
Ke (elimination rate constant) ([3]; Pancreas, IV): 0.059 h⁻¹
MRT (mean residence time) ([3]; Pancreas, IV): 14.80 h
Tmax (time to peak concentration) ([3]; Pancreas, IV): 8.00 h
Vz/F (volume of distribution) ([3]; Pancreas, IV): 0.342 L/kg
t1/2 (half-life) ([3]; Pancreas, IV): 11.70 h
AUC (area under the concentration-time curve to infinity) ([3]; Plasma, IP): 1292 ng·h/mL
AUCt (area under the concentration-time curve) ([3]; Plasma, IP): 1251 ng·h/mL
CL/F (clearance) ([3]; Plasma, IP): 12.9 mL/min/kg
Cmax (peak concentration) ([3]; Plasma, IP): 775 ng/mL
Ke (elimination rate constant) ([3]; Plasma, IP): 0.082 h⁻¹
MRT (mean residence time) ([3]; Plasma, IP): 6.54 h
Tmax (time to peak concentration) ([3]; Plasma, IP): 0.17 h
Vz/F (volume of distribution) ([3]; Plasma, IP): 9.49 L/kg
t1/2 (half-life) ([3]; Plasma, IP): 8.50 h
AUC (area under the concentration-time curve to infinity) ([3]; Plasma, IV): 1303 ng·h/mL
AUCt (area under the concentration-time curve) ([3]; Plasma, IV): 1287 ng·h/mL
CL/F (clearance) ([3]; Plasma, IV): 12.8 mL/min/kg
Cmax (peak concentration) ([3]; Plasma, IV): 1072 ng/mL
Ke (elimination rate constant) ([3]; Plasma, IV): 0.089 h⁻¹
MRT (mean residence time) ([3]; Plasma, IV): 4.20 h
Tmax (time to peak concentration) ([3]; Plasma, IV): 0.17 h
Vz/F (volume of distribution) ([3]; Plasma, IV): 8.616 L/kg
t1/2 (half-life) ([3]; Plasma, IV): 7.78 h
AUC (area under the concentration-time curve to infinity) ([3]; Salivary gland, IP): 19233 ng·h/mL
AUCt (area under the concentration-time curve) ([3]; Salivary gland, IP): 13009 ng·h/mL
CL/F (clearance) ([3]; Salivary gland, IP): 0.867 mL/min/kg
Cmax (peak concentration) ([3]; Salivary gland, IP): 556 ng/mL
Ke (elimination rate constant) ([3]; Salivary gland, IP): 0.024 h⁻¹
MRT (mean residence time) ([3]; Salivary gland, IP): 41.75 h
Tmax (time to peak concentration) ([3]; Salivary gland, IP): 3.00 h
Vz/F (volume of distribution) ([3]; Salivary gland, IP): 2.2 L/kg
t1/2 (half-life) ([3]; Salivary gland, IP): 29.33 h
AUC (area under the concentration-time curve to infinity) ([3]; Salivary gland, IV): 26182 ng·h/mL
AUCt (area under the concentration-time curve) ([3]; Salivary gland, IV): 23604 ng·h/mL
CL/F (clearance) ([3]; Salivary gland, IV): 0.633 mL/min/kg
Cmax (peak concentration) ([3]; Salivary gland, IV): 1258 ng/mL
Ke (elimination rate constant) ([3]; Salivary gland, IV): 0.048 h⁻¹
MRT (mean residence time) ([3]; Salivary gland, IV): 19.56 h
Tmax (time to peak concentration) ([3]; Salivary gland, IV): 1.00 h
Vz/F (volume of distribution) ([3]; Salivary gland, IV): 0.797 L/kg
t1/2 (half-life) ([3]; Salivary gland, IV): 14.46 h
AUC (area under the concentration-time curve to infinity) ([3]; Spleen, IP): 6586 ng·h/mL
AUCt (area under the concentration-time curve) ([3]; Spleen, IP): 5011 ng·h/mL
CL/F (clearance) ([3]; Spleen, IP): 2.53 mL/min/kg
Cmax (peak concentration) ([3]; Spleen, IP): 253 ng/mL
Ke (elimination rate constant) ([3]; Spleen, IP): 0.031 h⁻¹
MRT (mean residence time) ([3]; Spleen, IP): 31.38 h
Tmax (time to peak concentration) ([3]; Spleen, IP): 0.17 h
Vz/F (volume of distribution) ([3]; Spleen, IP): 4.868 L/kg
t1/2 (half-life) ([3]; Spleen, IP): 22.22 h
AUC (area under the concentration-time curve to infinity) ([3]; Spleen, IV): 6838 ng·h/mL
AUCt (area under the concentration-time curve) ([3]; Spleen, IV): 4686 ng·h/mL
CL/F (clearance) ([3]; Spleen, IV): 2.43 mL/min/kg
Cmax (peak concentration) ([3]; Spleen, IV): 195 ng/mL
Ke (elimination rate constant) ([3]; Spleen, IV): 0.027 h⁻¹
MRT (mean residence time) ([3]; Spleen, IV): 38.00 h
Tmax (time to peak concentration) ([3]; Spleen, IV): 8.00 h
Vz/F (volume of distribution) ([3]; Spleen, IV): 5.353 L/kg
t1/2 (half-life) ([3]; Spleen, IV): 25.37 h
